From article PMC5508592 (The New England journal of medicine, 2016)
Read-outs that look alike come from different tables or passages of the source.

Columns and labels:
[1] = system: DhhCre;Nf1fl/fl model of neurofibromatosis type 1–related neurofibromas; settings: cited from earlier work
[2] = system: plexiform neurofibroma–related complications; test: Anecdotal report of amelioration of complications of plexiform neurofibroma; type: in vivo, human
[3] = system: neurofibromatosis type 1–related plexiform neurofibromas; test: Response evaluation by volumetric MRI analysis of plexiform neurofibroma volume; type: in vivo, human
[4] = system: phosphorylated extracellular signal-regulated kinase (ERK); test: Pharmacodynamics in mouse tumor samples; settings: in vivo
[5] = children with low-grade gliomas; cited from earlier work
[6] = type: in vivo
[7] = Plasma pharmacokinetics of selumetinib in patients during cycle 1; type: in vivo, human
In short: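 Pediatric patients who consented received oral test compound capsules every 12 h, continuously in 28-day cycles, at 20, 25 or 30 mg per square meter (nomogram by body-surface area). Plasma was sampled in cycle 1 on day 1 before dosing and 0.5, 1, 2, 3, 5, 8, 10–12, 24 and 30–36 h after, and on day 27 before dosing. Parent and N-desmethyl metabolite were assayed; noncompartmental PK analysis.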

plexiform neurofibromas = settings: 4 of 83 patients; phase 2 trial; cited from earlier work
[8] = 20-mg group, 7 patients with condition at baseline
[9] = 25-mg group, 3 patients with condition at baseline
[10] = 30-mg group, 3 patients with condition at baseline

For `O=C(NOC[C@H](O)CO)c1ccc(F)c(F)c1Nc1ccc(I)cc1F` [PD0325901], the “Effect on neurofibroma volume” value [1] is listed as “tumor shrinkage in the majority of mice”.

In the case of `Cn1cnc2c(F)c(Nc3ccc(Br)cc3Cl)c(C(=O)NOCCO)cc21` [selumetinib], the “Motor dysfunction: no. of patients with improvement” value (“Motor dysfunction: no. of patients” below) ([2]; 20-mg group, 3 patients with condition at baseline) is reported as 2, the “Disfigurement: no. of patients with improvement” value (“Disfigurement: no. of patients” below) [2, 8] is reported as 2 and the “Pain: no. of patients with improvement” value [2, 8] is reported as 4. For the same compound, the “Motor dysfunction: no. of patients” value [2, 9] was 3, the “Pain: no. of patients with improvement” value [2, 9] was 3 and the “Disfigurement: no. of patients” value ([2]; 25-mg group, 6 patients with condition at baseline) was 3. The “Motor dysfunction: no. of patients” value [2, 10] was 0, the “Pain: no. of patients with improvement” value [2, 10] was 1 and the “Disfigurement: no. of patients” value ([2]; 30-mg group, 5 patients with condition at baseline) was 0. For the same compound, the “Partial response, documented progressive disease at enrollment” value ([3]; 5 of 9 patients) was 56%, the “Partial response, no previous volumetric data available at enrollment” value ([3]; 6 of 7 patients) was 86% and the “Median time free of progression” value ([3]; 9 patients with confirmed tumor growth before enrollment, range, 23 to 46) was 26 cycles. The Confirmed partial response ([3]; 17 of the 24 patients, tumor volume decrease from baseline ≥20%) was 71%, the “Median best response (range)” value ([3]; 20-mg group (N = 12)) was −31 (−6 to −47) % volume change from baseline and the “Median time to best response (range)” value ([3]; 20-mg group (N = 12)) was 22 (5 to 42) mo. The Partial response ([3]; 20-mg group (N = 12), tumor volume decrease from baseline ≥20% for at least 4 weeks) was 9 (75) no. (%), the “No. with response, insufficient information on progression status at entry” value (“No. with response … at entry” below) ([3]; 20-mg group, of 4 patients) was 3 and the “No. with response, nonprogressive disease at trial entry” value ([3]; 20-mg group, of 4 patients) was 4. The “No. with response, progressive disease at trial entry” value ([3]; 20-mg group, of 4 patients) was 2, the “Median best response (range)” value ([3]; 25-mg group (N = 6)) was −34 (−16 to −44) % volume change from baseline and the “Median time to best response (range)” value ([3]; 25-mg group (N = 6)) was 18 (9 to 22) mo. The Partial response ([3]; 25-mg group (N = 6), tumor volume decrease ≥20%) was 5 (83) no. (%), the “No. with response … at entry” value ([3]; 25-mg group, of 2 patients) was 2 and the “No. with response, progressive disease at trial entry” value ([3]; 25-mg group, of 4 patients) was 3. For the same compound, the “Median best response (range)” value ([3]; 30-mg group (N = 6)) was −19 (−13 to −34) % volume change from baseline, the “Median time to best response (range)” value ([3]; 30-mg group (N = 6)) was 8 (5 to 24) mo and the Partial response ([3]; 30-mg group (N = 6), tumor volume decrease ≥20%) was 3 (50) no. (%). For the same compound, the “No. with response … at entry” value ([3]; 30-mg group, of 1 patient) was 1, the “No. with response, progressive disease at trial entry” value ([3]; 30-mg group, of 1 patient) was 0 and the “No. with response, nonprogressive disease at trial entry” value ([3]; 30-mg group, of 4 patients) was 2. The “Tumor volume reduction since reinitiation at a reduced dose” value ([3]; Patient 7 (30-mg group)) was 25%, the “Increase in plexiform neurofibroma volume from baseline after drug interruption” value ([3]; Patient 7 (30-mg group), when selumetinib was restarted) was 9.6% and the “Median change from baseline in plexiform neurofibroma volume (best response)” value ([3]; all 24 patients) was −31%. The “Range of change from baseline in plexiform neurofibroma volume (best response)” value ([3]; all 24 patients) was −5.8 to −47%, the “Median time to maximum response” value ([3]; all patients, range, 5 to 42) was 20 cycles and the “Partial response, tumors assessed as stable at enrollment” value ([3]; in vivo) was 2 of 2. For the same compound, the “Patients with partial response who maintain their response status to date” value ([3]; in vivo) was 15 of the 17, the “Median duration of partial response” value ([3]; range, 6 to 42) was 23 cycles and the “Disease progression (tumor volume increase from baseline of ≥20%)” value ([3]; to date) was “No patients have had disease progression”. The “Phosphorylated ERK in mouse tumor samples” value [4] was “transient decrease”, the Maximum tolerated dose [5] was 25 mg per square meter and the “Tolerability of 30 mg per square meter relative to maximum tolerated dose” value ([6]; 30 mg per square meter twice daily) was “exceeded the maximum tolerated dose”. For the same compound, the Maximum tolerated dose ([6]; children, oral, every 12 hours, continuous dosing in 28-day cycles, approximately 60% of the recommended adult dose) was 25 mg per square meter, the “Dose-limiting toxic effect: cellulitis” value ([6]; human, in vivo) was “Grade 3 (2 patients)” and the “Dose-limiting toxic effect: decreased left ventricular ejection fraction” value ([6]; human, in vivo) was “Grade 3 (1 patient)”. The “Dose-limiting toxic effect: rash” value ([6]; human, in vivo) was “Grade 3 (1 patient)”, the “Dose-limiting toxic effect: urticaria” value ([6]; human, in vivo) was “Grade 3 (1 patient)” and the “Dose-limiting toxic effects in later cycles: cellulitis” value ([6]; human, in vivo) was 1 patient. The “Dose-limiting toxic effects in later cycles: creatine kinase elevation” value ([6]; human, in vivo) was 4 patients, the “Dose-limiting toxic effects in later cycles: oral mucositis” value ([6]; human, in vivo) was 3 patients and the “Left ventricular ejection fraction after decrease” value ([6]; human, in vivo) was 50%. For the same compound, the Serial ophthalmologic examinations ([6]; human, in vivo) was “no abnormalities, with the exception of a grade 1 asymptomatic cataract at cycle 16 in 1 patient”, the “Severity of most selumetinib-related adverse events” value ([6]; human, in vivo) was “mild (grade 1)” and the “Treatment stopped because of dose-limiting toxic effects” value ([6]; human, in vivo) was 1. The “Effect on height or weight” value ([6]; in vivo) was “No measurable effect”, the “Reversibility of dose-limiting toxic effects” value ([6]; in vivo) was “reversible” and the “Drug exposure with increasing dose” value ([7]; 20 to 30 mg per square meter) was “less than dose-proportional”. The “Selumetinib plasma concentrations versus N-desmethyl metabolite” value ([7]; plasma) was “exceeded those of the N-desmethyl metabolite at all time points” and the Absorption ([7]; plasma, cycle 1, 18 patients) was “absorbed rapidly”.

For pegylated interferon alfa-2b, the “Patients with tumor volume decrease from baseline of at least 20%” value (plexiform neurofibromas) is given as 5%.
